Screening results deposited in PubChem BioAssay by several laboratories.
Rows were chosen to be rich in hits. Some 2.6% of all compounds tested hit in one or more screens of this group.
esBAF inh – Bmi1 luciferase reporter increase in mESCs, primary screen, esBAF inhibitor project, mouse ES cells, Bmi1 luciferase knock-in, single point; reporter increase, % at 12.5 µM; AID 602393, 2012; 24 h; 100% = twice the neutral-well signal; 350,000 compounds, 2% hits; in the data active = activation above about 40%; inconclusive = no clear call, values can overlap the other calls;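 note: 0% = median of the plate's neutral control wells and 100% = double that signal; a rise in the Bmi1 reporter signal indicates esBAF inhibition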
SMARCA2 act – SMARCA2 (BRM) function activators, primary screen, cell-based, luminescence, high throughput. MG213 cells, MMTV-luciferase reporter, dexamethasone, overnight. activation, % at 9.1 µM. 370,000 compounds, 1% hits. AID 652017, 2013; in the data active = activation above about 7.8%;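 note: 0% = vehicle wells and 100% = reference activator wells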
ASAP1 GAP inh – inhibitors of human ASAP1 ArfGAP activity, primary screen, biochemical, fluorescence polarization. inhibition, % at 16.5 µM. Arf-GAP with SH3 domain, ANK repeat and PH domain-containing protein 1 (Homo sapiens), …. ASAP1-stimulated ARF1 GTP hydrolysis, GDP FP detection. 360,000 compounds, 0.19% hits; in the data active = inhibition above about 25%;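 note: 0% = vehicle with enzyme and substrate and 100% = no enzyme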
Target sequence (Q9ULH1 325-724 limits assumed): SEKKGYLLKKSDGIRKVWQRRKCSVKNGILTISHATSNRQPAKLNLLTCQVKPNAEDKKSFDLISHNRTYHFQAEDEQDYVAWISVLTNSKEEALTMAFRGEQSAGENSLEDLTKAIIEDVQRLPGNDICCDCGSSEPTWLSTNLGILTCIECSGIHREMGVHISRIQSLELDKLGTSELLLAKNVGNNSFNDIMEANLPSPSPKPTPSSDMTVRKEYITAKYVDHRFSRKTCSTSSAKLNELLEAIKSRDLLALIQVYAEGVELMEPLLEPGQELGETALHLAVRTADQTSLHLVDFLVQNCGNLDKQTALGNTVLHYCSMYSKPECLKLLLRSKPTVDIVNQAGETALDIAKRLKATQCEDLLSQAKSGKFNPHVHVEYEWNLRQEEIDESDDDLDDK
ARFGAP1 inh – inhibitors of rat ARFGAP1 GAP activity, primary screen, biochemical, fluorescence polarization, GDP tracer. 360,000 compounds, 0.26% hits. ADP-ribosylation factor GTPase-activating protein 1 (Rattus norvegicus), Q62848. Arfgap1-stimulated ARF1 GTP hydrolysis, GDP FP detection. inhibition, % at 16.5 µM;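 active = inhibition above a per-plate limit, mean inhibition of low control wells plus 3 SD, cut at about 25% in these data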;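 note: 0% = DMSO wells with enzyme and 100% = wells lacking Arfgap1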
Target sequence (Q62848 1-136 limits assumed): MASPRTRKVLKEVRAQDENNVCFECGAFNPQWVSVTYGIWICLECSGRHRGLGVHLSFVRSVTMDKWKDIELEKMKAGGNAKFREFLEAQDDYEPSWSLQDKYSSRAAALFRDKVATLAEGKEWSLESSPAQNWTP
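System: truncated rat Arfgap1 GAP domain / Medium: HEPES-based buffer, pH 7.5 / Also added: N-terminally truncated human ARF1-GTP substrate / Incubation: enzyme reaction 120 min at 25 °C after 20 min preincubation / Measured by: FP of antibody-bound GDP Alexa 633 tracer, ex 620/em 688 nm / Replicates: singlicate, each compound tested once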
Starred values were filed as active, the others as inactive; ? = inconclusive; / = not tested or not shown.

SMILES | esBAF inh | SMARCA2 act | ASAP1 GAP inh | ARFGAP1 inh
COc1ccc(-c2noc(CSc3ccccc3)n2)cc1OC | 52* | 2 | -6 | 12
COc1ccc(/C(=N/Nc2ncnc3ccccc23)C(=O)O)cc1 | 59* | 4 | 11 | -3
O=C(C[C@@H]1C=C[C@@H](NC(=O)c2ccc(F)cc2)[C@@H](CO)O1)NCCc1ccncc1 | -2 | / | / | /
C[C@@H]1CN([C@H](C)CO)C(=O)c2cc(NS(=O)(=O)c3ccc(Cl)cc3)ccc2O[C@@H]1CN(C)Cc1ccc(C(=O)Nc2ccccc2N)cc1 | -23 | / | / | /
C[C@H](CO)N1C[C@H](C)[C@H](CN(C)C(=O)C2CCC2)Oc2ncc(-c3cccc(F)c3)cc2C1=O | -10 | / | / | /
C[C@H]1CN([C@@H](C)CO)C(=O)c2cc(-c3ccccc3)cnc2O[C@H]1CN(C)C(=O)c1ccccc1F | -1 | / | / | /
O=C(Nc1nc2ccccc2s1)c1ccc2sc([C@H]3C[C@H](O)[C@@H](CO)O3)nc2c1 | 55* | 4 | 14 | 16
CCOC(=O)c1nn(-c2ccc(C)c(C)c2)cc1O | 46* | 7 | 4 | 8
CCOc1ccccc1Cn1c(=O)sc2ccccc21 | / | -4 | -3 | -13
COc1ccc(C(=O)Nc2ccc3nc(C)c(C)nc3c2)cc1 | 62* | -1 | 6 | 13
COc1ccccc1OCc1cc(C(=O)N(C)CCC2CCOCC2)no1 | 54* | 7 | -14 | -2
CCCN1[C@@H]2Cn3c(ccc(C4=CCCC4)c3=O)[C@H]1[C@@H](C(=O)NCCOC)[C@@H]2CO | 1 | / | / | /
CC(=O)Nc1ccc(N/C=C/C(=O)c2ccc(Br)cc2)cc1 | 34 | / | / | /
C[C@H]1CN([C@@H](C)CO)C(=O)Cc2cc(NC(=O)CCCCCC(=O)Nc3ccccc3N)ccc2O[C@H]1CN(C)Cc1ccc(-c2ccccc2)cc1 | 22 | / | / | /
Cc1ccc(NCC(=O)N/N=C\C(Br)=C\c2ccccc2)cc1 | 55* | -1 | 2 | -9
CN(C)c1ncnc2c1ncn2-c1ccccc1 | 59* | 1 | 0 | -16
COc1ccccc1CN1CC(C(=O)NCc2ccc(C)c(F)c2)CCC1=O (configuration not stated) | 0 | -3 | -18 | 2
CCOc1ccc(NC(=O)NC2CCCCCCC2)cc1 | 59* | 1 | -6 | -3
COc1ccc2nc3ccccc3nc2c1 | 42* | 6 | 18 | 2
O=C(CC1CC1)N1CC[C@@H]2[C@@H](CO)Nc3ccc(-c4cccc(F)c4)cc3[C@@H]21 | -4 | / | / | /
Cc1cc(NC(=O)c2ccccc2F)ncc1NC(=O)c1cccs1 | 50* | 2 | 4 | 9
C=CCc1c(C)nc2ccc(C(=O)OCC)cc2c1Cl | 53* | -4 | -21 | -9
COc1ccc(CN2C[C@H](C)[C@H](OC)CN(C)C(=O)c3cc(NC(=O)c4nc5ccccc5s4)ccc3OC[C@@H]2C)cc1 | -2 | / | / | /
CCCc1ccc2oc(C(=O)NCCN3CCCC(O)C3)c(C)c2c1 (configuration not stated) | / | 1 | -7 | -1
O=C(C[C@@H]1C[C@@H]2c3cc(NC(=O)CC4CC4)ccc3O[C@@H]2[C@H](CO)O1)NCC(F)(F)F | 1 | / | / | /
SMILES | esBAF inh | SMARCA2 act | ASAP1 GAP inh | ARFGAP1 inh
O=C(NC(=S)Nc1ccc2nc[nH]c2c1)c1ccccc1 | 55* | 1 | 9 | 6
N#Cc1ccsc1NC(=O)COC(=O)c1ccc(NC(N)=O)cc1 | 48* | 4 | 1 | 5
COc1cccc(OCc2cc(C(=O)N(C)Cc3nccn3C)no2)c1 | 69* | 6 | -1 | -8
O=S(=O)(Nc1ccc2nc(C(F)(F)F)[nH]c2c1)c1ccccc1 | 3 | -4 | -1 | 11
CC1(C)CC(=O)/C(=N/Nc2ccc(Cl)cc2)CO1 | 55* | 4 | 4 | -1
Cc1noc(C)c1NC(=O)N(C)C[C@H]1OCCCC[C@@H](C)Oc2ccc(NS(C)(=O)=O)cc2C(=O)N([C@H](C)CO)C[C@H]1C | -5 | / | / | /
CC(CC(=O)c1cccs1)CC(=O)c1cccs1 | 70* | 6 | -2 | -10
COc1ccc(NC(=S)NC(=O)C2CCC2)cc1 | 47* | 4 | -2 | -4
O=C(c1cc2cc(Br)ccc2o1)N1CCOCC1 | / | 3 | -10 | 1
Cc1noc(C)c1S(=O)(=O)Nc1cccc2c1O[C@H](CN(C)CC1CCCCC1)[C@H](C)CN([C@@H](C)CO)C2=O | 1 | / | / | /
CO[C@@H]1CN(C)C(=O)c2ccc(NC(=O)C3CCCCC3)cc2OC[C@H](C)N(Cc2cccnc2)C[C@@H]1C | 7 | / | / | /
Cc1cccc(NC(=O)c2onc3c2CCCC3)c1C | 51* | 4 | -7 | 18
CC(C)(C(=O)c1ccccc1)/[N+]([O-])=C/c1ccccc1 | -4 | 6 | 2 | -1
O=C(Nc1ccc(F)c(F)c1)c1ccc(-n2cncn2)c([N+](=O)[O-])c1 | 4 | -2 | 7 | 2
Fc1cccc(Cn2ccc(-c3ccc4c(c3)OCO4)n2)c1 | 64* | 4 | 7 | 8
Cc1ccc(NC(=O)c2cc(-c3cc(Cl)ccc3O)n[nH]2)cc1C | 0 | -5 | -12 | 3
COc1ccc(CN2C[C@@H](O)COC[C@@H]3O[C@@H](CC(=O)N(C)C)CC[C@H]32)cc1 | -4 | / | / | /
O=C(c1cc(COc2ccc(F)cc2Cl)on1)N1CCCCCC1 | 95* | 4 | 7 | 9
COc1cccc2c(=O)c3ccccc3oc12 | 66* | 7 | -9 | 9
C=C(C)C1CC=C(C)/C(=N/NC(=O)c2cccs2)C1 (configuration not stated) | 43* | 2 | -9 | -4
c1ccc(CN2CCN(Cc3nnc(-c4ccccc4)o3)CC2)cc1 | / | 7.9* | 10 | -10
Cc1nn(-c2ccccc2)c2sc(C(=O)NC3CC3)cc12 | 47* | 3 | -4 | 0
CS(=O)(=O)Nc1cccc(NC(=O)c2cccc3c(-c4ccc(F)c(F)c4)coc23)c1 | 52* | 0 | 2 | -1
O=C(N/N=C/c1cn(-c2ccccc2)nc1-c1cccnc1)c1ccccc1 | / | 4 | -11 | -2
COc1ccccc1-c1cc(C(=O)NC(C)C)no1 | 52* | 7 | 11 | 9
CC(C)C/C=C1\CCc2c([nH]c3ccccc23)C1=O | 52* | 5 | -15 | 4
COc1ccc(NC(=O)Cc2ccccc2F)cc1S(=O)(=O)N1CCCCC1 | 45* | 0 | -6 | -2
